Screens as filed in PubChem BioAssay.
Efflux pump inh: inhibitors of Candida efflux pumps in yeast, primary screen, S. cerevisiae, Nile Red, multiplex; S. cerevisiae Candida pump triplex; 330,000 compounds, 0.44% hits; inhibition, % at 10 µM;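 active means plate passing quality check with inhibition over a set limit, or well fluorescence over plate mean plus 4 SD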;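 further: Nile Red retained in pooled yeast measured as flow cytometry median fluorescence; higher means more Nile Red kept so more efflux inhibition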
PolyA inhibitor: polyadenylation inhibitors in yeast reporter cells, primary screen, luminescence, S. cerevisiae. S. cerevisiae SKY197-pL101 polyadenylation reporter, beta-gal luminescence; efflux-impaired pdr1/pdr3 knockout yeast; score 100 = 6 SD above DMSO. activity score, % at 12 µM. 300,000 compounds, 0.02% hits;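 active means lowest replicate activity score at least 50, where 100 means six control SD above control mean; inconclusive means lowest score under 50 but half or more replicates reach 50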;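 further: yeast exposed to compound for 9 h at 30 °C; higher score means more reporter readthrough which indicates perturbed polyadenylation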
T cruzi repl: inhibitors of intracellular T. cruzi growth, primary screen, luminescence, NIH3T3 host cells; 300,000 compounds, 1.4% hits; AID 1885, 2009; inhibition, % (no concentration beside the values); T. cruzi beta-gal in NIH3T3, 90 h;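 active means mean inhibition across valid replicates above about 55%, limit read from the data; inconclusive means mean below that limit but half or more replicates reach it; inactive means mean below it, under half of replicates reach it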;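 further: signal also drops with host cell toxicity which is not excluded here; higher percent means less beta-gal luminescence so fewer parasites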
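Material: NIH/3T3 host cells with β-galactosidase reporter T. cruzi; Input: 5,000 host fibroblasts per well; Medium: DMEM, 2% fetal bovine serum; Compound: 50 nL DMSO compound solution per well; Schedule: 3 h host attachment, then at least 90 h co-culture; Detection: luminescent β-galactosidase signal after 60 min lysis.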
AI-2 QS modul: Vibrio harveyi AI-2 quorum sensing modulators, primary screen, JMH597 strain, luminescence/OD600 ratio; Vibrio harveyi JMH597 AI-2 luminescence/OD600 ratio, 9 h; active compounds read low; strain lacks LuxN and CqsS sensors; 0 = neutral-control median; activity change, % at 7.5 µM; 300,000 compounds, 0.4% hits; in the data active means activity change below about -75%, passing the limit was not always enough; inconclusive means no clear call, values can overlap the other calls;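 further: luminescence divided by OD600 gain over 9 h not by final OD600 alone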
HDAC3 inhib: HDAC3 deacetylase inhibitors, primary screen, biochemical, fluorescence, cell-free homogeneous | recombinant HDAC3, fluorogenic peptide/trypsin coupled | inhibition, % at 8.3 µM | 320,000 compounds, 0.15% hits; in the data active means inhibition above about 26%, passing the limit was not always enough; inconclusive means no clear call, values can overlap the other calls
Target sequence (O15379 whole entry, looked up): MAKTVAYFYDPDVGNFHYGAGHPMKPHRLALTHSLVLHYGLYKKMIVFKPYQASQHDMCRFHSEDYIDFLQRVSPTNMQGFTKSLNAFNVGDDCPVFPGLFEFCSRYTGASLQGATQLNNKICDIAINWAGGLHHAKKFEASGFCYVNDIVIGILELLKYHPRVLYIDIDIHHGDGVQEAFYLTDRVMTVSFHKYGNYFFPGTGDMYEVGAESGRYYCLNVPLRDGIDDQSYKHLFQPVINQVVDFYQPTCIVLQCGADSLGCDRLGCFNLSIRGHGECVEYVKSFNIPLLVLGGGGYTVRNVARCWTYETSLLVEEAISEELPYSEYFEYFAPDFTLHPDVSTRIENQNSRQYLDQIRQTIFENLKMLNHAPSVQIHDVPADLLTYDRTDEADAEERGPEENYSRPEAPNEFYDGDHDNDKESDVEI
Large screens that a line does not name were inactive; ! = a repeat was not active. The list is not random: actives were taken first. Their share in the collection is about 2.2%.

O=S(=O)(N/N=C\C=C\c1ccccc1)c1ccc(Br)cc1	AI-2 QS modul -92
COc1ccc(NC(C)=[N+](C)CCNS(=O)(=O)c2ccc(Cl)cc2)cc1Cl	T cruzi repl 58
CCSc1nnc(NC(=O)CN2C(=O)NC3(CCCC3)C2=O)s1	none (no result: PolyA inhibitor, T cruzi repl, AI-2 QS modul)
CC(=O)c1ccc(NC(=O)C(C)Sc2nnc(C3CCCCC3)o2)cc1 (stereo not drawn)	none
COc1ccc(N2CSC3=C(C#N)C(c4cccc(OC)c4OC)CC(=O)N3C2)cc1 (stereo not drawn)	HDAC3 inhib 56
Cc1nnsc1Sc1ccccc1C(=O)O	none
CCOc1cc(/C=C(/NC(C)=O)C(=O)O)cc(Cl)c1OCc1cccc(Br)c1	HDAC3 inhib inconclusive
Cc1ccc(NC(=O)CSc2nnc(-c3ccoc3C)n2CCCN(C)C)cc1Cl	none (no result: AI-2 QS modul)
COC(=O)Nc1ccc2c(c1)N(C(=O)CCN1CCOCC1)c1ccccc1S2	none
O=C(NCCc1cccnc1)c1cc(COc2ccc(F)cc2F)on1	AI-2 QS modul -75.7
CN(C)CCN(C(=O)c1cc(Cl)sc1Cl)c1nc2ccc(F)cc2s1	T cruzi repl 56
N#CC1=C(S)N(c2ccccc2)C(c2ccc(-c3ccc(Cl)c(Cl)c3)o2)NC1=O (stereo not drawn)	none
CCCCCc1ccc(-c2ccc(=O)[nH]n2)cc1	AI-2 QS modul -77
O=c1c2ccccc2nnn1Cc1cccc2ccccc12	none
CCOC(=O)C(NC(=O)NCc1ccccc1OC)(OCC)C(F)(F)F (stereo not drawn)	none
CN1c2ccccc2Sc2cc(N)ccc21	T cruzi repl 71
CN(C)CCCN(C(=O)c1ccc(S(=O)(=O)N(C)C)cc1)c1nc2ccc(F)cc2s1	T cruzi repl 67
Cn1c(/C=N/Nc2nc3ccccc3[nH]2)nc2ccccc21	none
CCOC(=O)C1=C(C)N=c2s/c(=C/c3cccc([N+](=O)[O-])c3O)c(=O)n2C1c1ccc(OC)cc1OC (stereo not drawn)	Efflux pump inh 0.7
Cn1c(NC(=O)C[n+]2cc(-c3ccc(Cl)c(Cl)c3)n3c2CCC3)cc(=O)n(C)c1=O	none
CS(=O)(=O)c1ccccc1-c1nnc(NC(=O)c2cccc(N3C(=O)CCC3=O)c2)o1	none (no result: HDAC3 inhib)
CCCN(CCC)CCCNC(=S)Nc1ccc2nc(N3CCCC3)cc(C)c2c1	T cruzi repl 59.4
Cc1ccc(S(=O)(=O)NCc2ccc3c(c2)cc(C)n3C)cc1	T cruzi repl 63.9
O=C(/C=C/c1ccc([N+](=O)[O-])s1)N1CCN(c2ccccc2)CC1	T cruzi repl 58.5
Cc1ccc(-n2sc3ccccc3c2=O)cc1	T cruzi repl 74.0, HDAC3 inhib 51.6
O=C(Nc1nnc(C2CC2)o1)c1ccc(S(=O)(=O)N2CCCc3ccccc32)cc1	T cruzi repl 59
O=C(Nc1nccs1)c1sc2cc(Cl)ccc2c1Cl	T cruzi repl 59.4
CC(=O)NC(c1ccc2ccccc2c1)c1ccc2cccnc2c1O (stereo not drawn)	T cruzi repl 61.3
COc1cc(CNCc2ccncc2)cc(Br)c1OCc1ccccc1F	T cruzi repl 55.1
CCC(C)c1ccc(O)c(NC(=O)c2cncc(Br)c2)c1 (stereo not drawn)	AI-2 QS modul -85.1
CCOC(=O)Nc1ccc2c(c1)N(C(=O)CCN1CCOCC1)c1ccccc1S2	T cruzi repl 68!
COc1ccc(OCC(=O)N2c3ccc(C)cc3C3CN(C)CCC32)cc1 (stereo not drawn)	none
CCOc1ccc(C2=CSC3=NCCN23)cc1Cl	none
Oc1cccc(Nc2c3ccccc3nc3ccccc23)c1	T cruzi repl 70.5
Cc1ccccc1NS(=O)(=O)c1cc(C(=O)N2CCCC2)ccc1Cl	none
COc1cc(/C=C2\C(=N)N3N=C(S(C)(=O)=O)SC3=NC2=O)ccc1OC(=O)c1ccco1	none
CN(C)S(=O)(=O)c1ccc(C(=O)OCC(=O)NCc2ccccc2)cc1	none
O=C(O)c1cc([N+](=O)[O-])ccc1NCc1ccccc1	none
CCOc1ccc(Cl)cc1S(=O)(=O)N1CCC(C(=O)NC2CC2)CC1	none
c1coc(-c2ccnc3ncnn23)c1	none
O=C(Cn1cnc2ccccc2c1=O)Nc1nnc(SCc2ccccc2)s1	none
C/C(=N\Nc1nc2ccccc2[nH]1)c1ccc2c(c1)OCCO2	T cruzi repl 56.7, HDAC3 inhib inconclusive
CCNS(=O)(=O)c1ccc(NC(=S)NCc2ccco2)cc1	none
COc1ccc(-c2nc(N)n(C(=O)c3ccc(C)cc3)n2)cc1	HDAC3 inhib 32
CC(C)[C@H](NC(=O)N1c2ccccc2NC(=O)[C@@H]1C(C)C)C(=O)N1CCC[C@H]1C(=O)O	none
COc1ccc(CNC(=O)CN2CCN(c3ccccc3)CC2)cc1	none
CCOc1ccccc1N(CC(=O)NC(C)(C)C)C(=O)CCC(=O)Nc1nccs1	none
Cc1nnc(NS(=O)(=O)c2ccc(Br)cc2)s1	none
O=C(C1CCCN(Cc2ccc(Cl)cc2)C1)N1CCCCC1 (stereo not drawn)	T cruzi repl 57
COC(=O)c1cc2ccsc2n1CC(=O)Nc1ccc(N(C)C)cc1	T cruzi repl 54.9
O=[N+]([O-])c1ccc(Nc2ccc(F)cc2)nc1	none
O=C(CCl)N=c1sccn1Cc1cccc2ccccc12	none (no result: Efflux pump inh, HDAC3 inhib)
CCc1ccc(CN2CCCC(CCC(=O)N3CCN(c4ccccn4)CC3)C2)o1 (stereo not drawn)	T cruzi repl 59.2 (no result: HDAC3 inhib)
COC(=O)c1c(NC(=O)CN2CCN(Cc3ccc4c(c3)OCO4)CC2)sc(C)c1C	T cruzi repl 59
CCc1nnc(NC(=O)CCn2cnc3ccccc3c2=O)s1	none
O=C(Nc1ccccc1-c1nc2ccccc2[nH]1)c1ccc(S(=O)(=O)N2CCCCC2)cc1	T cruzi repl 58.5 (no result: Efflux pump inh, HDAC3 inhib)
CCCCN(C)CCNC(=O)c1nn(-c2ccc(OC)cc2)c(=O)c2c1c1ccccc1n2C	T cruzi repl 61
c1ccc(-c2cccc(-c3ccccn3)n2)nc1	AI-2 QS modul -89.0
COc1ccc(CCNC(=O)[C@H](C)N2C(=O)N3CCc4c([nH]c5ccccc45)[C@@]3(C)C2=O)cc1	T cruzi repl 61.6
Cc1ccc(N(CC(=O)N2CCCCCC2)S(=O)(=O)c2ccccc2)cc1	none
Cc1cc(C)cc(N=Cc2[nH]c3ccc(Br)c(Cl)c3c2O)c1	none
